Shown are actives, neighbours in structure and some others; about 3.7% of the full set was active somewhere.
KCNK3 block: human KCNK3 channel inhibition, primary screen. 340,000 compounds, 0.84% hits. AID 602410. CHO-KCNK3 thallium flux, FluxOR fluorescence; active compounds read low. B-score at 10 µM;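 active = B-score under library mean minus 4 SD, starting fluorescence ratio at most library mean plus 5 SD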;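 also: more negative B-score means stronger inhibition of thallium flux through KCNK3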
KCNK9 inh: human KCNK9 channel inhibition. HEK293 KCNK9, FluxOR thallium flux fluorescence; active compounds read low. B-score at 10 µM. 310,000 compounds, 1.2% hits. AID 488922;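 active = ratio B-score over 3 SD below the library mean, with starting fluorescence within 5 SD of its mean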;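 also: negative B-score means less thallium flux so channel inhibition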
KCNQ1 act: human KCNQ1 channel potentiation or activation | P51787 | CHO-K1 KCNQ1, thallium flux FluxOR fluorescence; active compounds read high | B-score at 10 µM | 310,000 compounds, 0.35% hits | AID 2648;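 active = fluorescence ratio B-score, a plate-corrected score, at least three library SD, with initial intensity B-score within 5 SD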
Target sequence (P51787 whole entry, looked up): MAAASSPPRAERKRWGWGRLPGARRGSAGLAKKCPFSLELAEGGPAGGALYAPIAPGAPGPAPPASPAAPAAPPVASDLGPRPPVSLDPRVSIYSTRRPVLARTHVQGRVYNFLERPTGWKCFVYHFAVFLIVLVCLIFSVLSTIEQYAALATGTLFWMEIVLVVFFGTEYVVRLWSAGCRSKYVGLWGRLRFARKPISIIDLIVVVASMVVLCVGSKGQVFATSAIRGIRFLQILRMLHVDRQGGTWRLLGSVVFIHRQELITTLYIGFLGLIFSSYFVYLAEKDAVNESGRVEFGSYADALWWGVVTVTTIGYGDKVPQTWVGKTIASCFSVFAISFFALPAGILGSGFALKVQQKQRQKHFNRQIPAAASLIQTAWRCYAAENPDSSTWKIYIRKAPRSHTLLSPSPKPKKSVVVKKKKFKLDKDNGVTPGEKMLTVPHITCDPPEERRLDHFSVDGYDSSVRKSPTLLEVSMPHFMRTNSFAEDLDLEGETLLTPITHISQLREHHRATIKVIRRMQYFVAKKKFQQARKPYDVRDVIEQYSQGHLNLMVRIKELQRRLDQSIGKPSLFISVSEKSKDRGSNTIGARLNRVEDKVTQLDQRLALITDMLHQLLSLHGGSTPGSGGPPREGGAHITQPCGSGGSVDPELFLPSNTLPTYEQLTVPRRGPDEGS
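Doses: Single concentration per compound, DMSO matched to controls | Test system: KCNQ1-transfected CHO-K1 cells | Timing: 90 min dye loading and 20 min compound exposure, both at room temperature | Measured by: Kinetic FluxOR thallium fluorescence, 10-s 1-Hz baseline, 110-s post-stimulus read | Medium: Assay buffer with matched DMSO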
Kir21 block: Kir2.1 (mouse) channel inhibition; P35561; HEK293-Kir2.1, FluxOR thallium flux fluorescence; active compounds read low; B-score at 10 µM; 310,000 compounds, 0.85% hits;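 active = fluorescence ratio B-score at or below minus 3 SD of library scores, with starting-brightness B-score within 2 SD, cut at about -4.2 in these data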;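 also: channel flux triggered by added potassium and thallium sulfate stimulus; B-score of peak minus minimum fluorescence over baseline after thallium stimulus; more negative B-score means stronger Kir2.1 block with less thallium influx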
KCNQ1 inh: inhibitors of human KCNQ1 potassium channel; P51787; CHO-K1 KCNQ1, FluxOR thallium flux fluorescence; active compounds read high; B-score at 10 µM; 310,000 compounds, 1.3% hits;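 active = compounds whose thallium flux B-score, printed positive for inhibition, exceeds three library SD while starting fluorescence stays within three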;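 also: channel opened by potassium depolarization with thallium stimulus after 20 min compound exposure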
hERG rescue: compounds protecting human hERG from proarrhythmic drug block | Q12809 | CHO-hERG, FluxOR thallium flux, dofetilide IC70 present | activation (rescue from dofetilide block), less the hit threshold, % at 10 µM | 310,000 compounds, 0.51% hits | AID 1511;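 active = activation above the mean of controls blocked by dofetilide plus 5 SD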;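 also: thallium influx through hERG after potassium depolarization seen as dye fluorescence rise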
KCNK9 block conf: confirmation of human KCNK9 potassium channel inhibitors; inhibition, % at 10 µM; 4,900 compounds, 43% hits; AID 492992; HEK293 KCNK9 cells, FluxOR thallium flux fluorescence; shares compounds with KCNK9 inh;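 active = thallium signal inhibited by more than 5 SD of the compound-free buffer control wells, on both duplicate plates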
Kir2-1 spec: mouse Kir2.1 off-target activity of KCNK9 modulators; shares compounds with KCNK9 inh; Kir2.1 cells, FluxOR thallium flux fluorescence; inhibition, % at 10 µM; 4,900 compounds, 4% hits; AID 492993;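 active = thallium signal drop more than 5 SD beyond the mean of the no-compound control wells, seen in both duplicate plates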;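 also: signal is fluorescence rise after thallium addition divided by baseline fluorescence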
HEK293 Tl ctr: second check of KCNK9 modulator effects in non-induced HEK293 cells. FluxOR thallium flux. 4,900 compounds, 40% hits. inhibition, % at 10 µM. shares compounds with KCNK9 inh. AID 492997;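 active = thallium signal drop beyond 5 SD of the untreated control mean, on both duplicate plates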
KCNK3 confirm: human KCNK3 channel inhibition, confirmation assay; CHO-KCNK3 thallium flux, FluxOR fluorescence; 0% buffer, 100% carvedilol maximal block; ratio percent of control, % at 10 µM; AID 651638; 2,400 compounds, 99% hits; shares compounds with KCNK3 block;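 active = ratio percent of control, averaged over triplicates, above buffer control mean plus 5 SD, cut at about 64% in these data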;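 also: ratio is the fluorescence rise from min to max over baseline after thallium stimulus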
KCNK3 noninduced: activity in cells without induced KCNK3 expression; shares compounds with KCNK3 block; non-induced KCNK3 parental cells, FluxOR thallium flux; active compounds read low; thallium flux ratio (lower = more inhibition) at 10 µM; 2,400 compounds, 40% hits; AID 651747;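 active = thallium flux ratio, averaged over three wells, more than 5 SD below the buffer control mean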;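 also: host cells are CHO cells without KCNK3 induction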
Each line names hits and unclear results; the compound was inactive in the other large screens (follow-up assays come after a bar, where shown).

C=CCOc1ccc(CN(C)CC(=O)Nc2ccccc2[N+](=O)[O-])cc1	KCNK3 block -9.5 | KCNK9 block conf inactive | Kir2-1 spec inactive | HEK293 Tl ctr inactive | KCNK3 confirm 99 | KCNK3 noninduced 0.16
CSc1ccccc1OCc1cc(C(=O)N2CCc3[nH]cnc3C2c2ccccn2)no1 (stereo not drawn)	none
Cc1cc(C)cc(N2C(=O)C=CC2=O)c1	none (no result: KCNK9 inh, KCNQ1 act, Kir21 block, KCNQ1 inh, hERG rescue)
Cc1cc(SCC(=O)NC2CCCC2)nc2ccccc12	none
O=C(Nc1nccs1)c1nc[nH]c1C(=O)NCc1ccccc1	none (no result: KCNK9 inh, KCNQ1 act, Kir21 block, KCNQ1 inh, hERG rescue)
O=S(=O)(c1ccccc1)N1CCN=C1SCc1ccccc1Cl	KCNK3 block -11, KCNK9 inh -9.7 | KCNK9 block conf 34% | Kir2-1 spec inactive | HEK293 Tl ctr 44% | KCNK3 confirm 114 | KCNK3 noninduced inactive
COc1ccc2cc(C(=O)C3CCCN(C(=O)c4cnccn4)C3)ccc2c1 (stereo not drawn)	none
COc1ccc(NC(=O)c2oc3ccccc3c2NC(=O)c2ccc3c(c2)OCO3)cc1	KCNK3 block -9, KCNK9 inh -11 | KCNK9 block conf 58% | Kir2-1 spec inactive | HEK293 Tl ctr inactive | KCNK3 confirm 88 | KCNK3 noninduced inactive
Cc1ccc(S(=O)(=O)N2CCN(C(=O)C(Cc3ccccc3)NC(=O)c3ccccc3)CC2)cc1 (stereo not drawn)	none (no result: KCNK9 inh, KCNQ1 act, Kir21 block, KCNQ1 inh, hERG rescue)
O=C(Nc1ncc(Cc2ccccc2)s1)c1cccs1	none
Oc1ccccc1-c1nc(N2CCCC2)c2ccccc2n1	none
Cc1ccc(C(C)C)c(OCCN2CCc3ccccc3C2)c1	KCNK3 block -9.7 | KCNK9 block conf inactive | Kir2-1 spec inactive | HEK293 Tl ctr inactive | KCNK3 confirm 127 | KCNK3 noninduced inactive
CN(C)c1ccc(/C=N/N2CCN(Cc3ccccc3Cl)CC2)cc1	none
O=C(CN(C(=O)c1ccccc1Cl)C1CCCCC1)Nc1ccc(Cl)c([N+](=O)[O-])c1	KCNK9 inh -11, KCNQ1 inh 8 | KCNK9 block conf 36% | Kir2-1 spec inactive | HEK293 Tl ctr 29% | KCNK3 confirm 98 | KCNK3 noninduced 0.16
O=C(N/N=C\c1cccc(F)c1)c1ccc(Cn2cc(Br)c([N+](=O)[O-])n2)o1	none
CCOC(=O)c1ccc(Cn2c(-c3ccccc3)nnc2-c2ccccc2)o1	KCNK3 block -9.3, KCNK9 inh -13 | KCNK9 block conf 56% | Kir2-1 spec inactive | HEK293 Tl ctr 40% | KCNK3 confirm 115 | KCNK3 noninduced 0.15
COc1ccc(NC(=O)CNC(=O)Cc2cccc3ccccc23)c(OC)c1	none
Cc1ccc(CN2CCCN(Cc3c(F)cccc3Cl)S2(=O)=O)cc1	KCNK3 block -10, KCNK9 inh -14 | KCNK9 block conf 60% | Kir2-1 spec inactive | HEK293 Tl ctr 43% | KCNK3 confirm 113 | KCNK3 noninduced inactive
CC(C)CN(CC(C)C)C(=O)c1cccc(S(=O)(=O)N2CCc3ccccc32)c1	KCNK3 block -9.7, KCNK9 inh -8.8 | KCNK9 block conf 40% | Kir2-1 spec inactive | HEK293 Tl ctr 37% | KCNK3 confirm 111 | KCNK3 noninduced inactive
COc1cc(C)c(NC(=O)Cc2ccsc2)cc1OC	none
N#Cc1cccc(C(c2nnnn2C2CCCC2)N2CCC(Cc3ccccc3)CC2)c1 (stereo not drawn)	KCNK3 block -11, KCNK9 inh -12 | KCNK9 block conf 58% | Kir2-1 spec inactive | HEK293 Tl ctr 30% | KCNK3 confirm 112 | KCNK3 noninduced 0.15
CCOC(=O)c1sc(NC(=O)CSc2n[nH]c(-c3ccncc3)n2)c(C#N)c1C	none
Cc1cc(C)cc(-n2c(C)cc(/C=N/NC(=O)CSc3ncccn3)c2C)c1	KCNK3 block -11, KCNK9 inh -14 | KCNK9 block conf 60% | Kir2-1 spec inactive | HEK293 Tl ctr 32% | KCNK3 confirm 94 | KCNK3 noninduced inactive
CCCCC(=O)Nc1cccc(-c2csc(-c3ccccc3)n2)c1	KCNK3 block -10, KCNK9 inh -10, KCNQ1 inh 9 | KCNK9 block conf 50% | Kir2-1 spec inactive | HEK293 Tl ctr 30% | KCNK3 confirm 125 | KCNK3 noninduced 0.15
CCN(CC)c1ccc(/C=N/N2CCOCC2)c(O)c1	none
CSc1cccc(NC(=O)c2cccc3cccnc23)c1	KCNK3 block -9.7, KCNK9 inh -9.6 | KCNK9 block conf 28% | Kir2-1 spec inactive | HEK293 Tl ctr 32% | KCNK3 confirm 88 | KCNK3 noninduced inactive
Cc1cccc(C)c1OCC(=O)Nc1oc(-c2ccccc2)c(-c2ccccc2)c1C#N	KCNK9 inh -17 | KCNK9 block conf 32% | Kir2-1 spec inactive | HEK293 Tl ctr 24% | KCNK3 confirm 119 | KCNK3 noninduced 0.15
Clc1ccc(CN(CC2CCCO2)C(c2cccs2)c2nnnn2C2CCCC2)cc1 (stereo not drawn)	KCNK3 block -8.9, KCNK9 inh -17, KCNQ1 inh 6 | KCNK9 block conf 60% | Kir2-1 spec inactive | HEK293 Tl ctr 48% | KCNK3 confirm 110 | KCNK3 noninduced 0.15
CCOC(=O)C1CCN(C2=NC(=O)/C(=C/c3ccc(Cl)cc3)S2)CC1	none
COc1ccc(CN(C(=O)/C=C/c2ccccc2Cl)C2CCS(=O)(=O)C2)cc1 (stereo not drawn)	KCNK3 block -11, KCNK9 inh -14 | KCNK9 block conf 49% | Kir2-1 spec inactive | HEK293 Tl ctr 32% | KCNK3 confirm 103 | KCNK3 noninduced 0.15
Cn1c(C(=O)N2CCN(c3cccc(C(F)(F)F)c3)CC2)cc2sccc21	none | KCNK9 block conf inactive | Kir2-1 spec inactive | HEK293 Tl ctr inactive
C[C@@]12CCC3[C@@](CCC4[C@@]3(C)CCC[C@@]4(C)C(=O)Nc3ccc(Cl)cc3)(CC1=O)C2 (stereo partly drawn)	none (no result: KCNK9 inh, KCNQ1 act, Kir21 block, KCNQ1 inh, hERG rescue)
O=C(CSc1nc2[nH]ncc2c(=O)n1-c1ccc(Cl)c(Cl)c1)NCc1ccccc1Cl	KCNK3 block -12, KCNK9 inh -8.2 | KCNK9 block conf 48% | Kir2-1 spec inactive | HEK293 Tl ctr 34% | KCNK3 confirm 128 | KCNK3 noninduced 0.14
COc1ccc(/C=C/c2onc(C)c2S(=O)(=O)N2CCC(C(=O)N3CCC(C)CC3)CC2)cc1	none
